In brackets after ≈: the same amount, converted by molar mass.
Columns and labels:
Format in all cases: functional
Escherichia coli [1] = assay: Antimicrobial activity against Escherichia coli DH5alpha harboring plasmid containing OXA-58-3 by broth dilution test
Acinetobacter baumannii [2] = assay: Antimicrobial activity against Acinetobacter baumannii ATCC 15151T containing plasmid harboring OXA-58-3 by broth dilution test
Summary of the method: (§1)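 Recombinant plasmids were electroporated (2.5 kV, 25 µF) into electrocompetent cells harvested at exponential phase (OD600 0.5–0.7). Cells were recovered in SOC broth at 37°C for 1 h and selected on antibiotics. MICs were then read by Sensititre broth dilution or agar dilution per CLSI, with carbapenems confirmed by Etest. Tests were run in duplicate with ATCC 25922/27853 controls.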

Acinetobacter baumannii [3] = assay: Antimicrobial activity against Acinetobacter baumannii TVICU53 by broth dilution test
Summary of the method: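 MICs by broth dilution on automated susceptibility plates, or by agar dilution, read and interpreted per CLSI guidelines; carbapenem MICs confirmed by Etest. Clinical isolate tested against a panel of aminoglycosides, β-lactams, β-lactam/inhibitor combinations, carbapenems, ciprofloxacin, chloramphenicol and trimethoprim-sulfamethoxazole. E. coli ATCC 25922 and P. aeruginosa ATCC 27853 run as quality controls. All tests done in duplicate.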

Acinetobacter baumannii [4] = assay: Antimicrobial activity against Acinetobacter baumannii Ab290 harboring TVICU53 plasmid by broth dilution test; summary of the method: as §1
Acinetobacter baumannii [5] = assay: Antimicrobial activity against Acinetobacter baumannii Ab290 by broth dilution test
Summary of the method: (§2)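 MICs determined by broth dilution on automated Sensititre susceptibility plates or by agar dilution, interpreted per CLSI guidelines. Carbapenem MICs confirmed by Etest. E. coli ATCC 25922 and P. aeruginosa ATCC 27853 served as quality-control strains. All tests done in duplicate.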

Acinetobacter baumannii [6] = assay: Antimicrobial activity against Acinetobacter baumannii ATCC 15151T by broth dilution test; summary of the method: as §2
Acinetobacter baumannii [7] = assay: Antimicrobial activity against Acinetobacter baumannii Ab290 containing plasmid harboring OXA-58-3 by broth dilution test; summary of the method: as §1
Escherichia coli [8] = assay: Antimicrobial activity against Escherichia coli DH5alpha by broth dilution test
Acinetobacter baumannii [9] = assay: Antimicrobial activity against Acinetobacter baumannii Ab290 containing plasmid harboring OXA-58-4 by broth dilution test; summary of the method: as §1
Escherichia coli [10] = assay: Antimicrobial activity against Escherichia coli DH5alpha harboring plasmid containing OXA-58-4 by broth dilution test

CC(C)(O/N=C(\C(=O)N[C@@H]1C(=O)N2C(C(=O)[O-])=C(C[n+]3ccccc3)CS[C@H]12)c1csc(N)n1)C(=O)O [CEFTAZIDIME]
MIC (Escherichia coli [1]): < 0.12 µg/mL
MIC (Acinetobacter baumannii [2]): 8 µg/mL (≈ 14.6 µM)
MIC (Acinetobacter baumannii [3]): 128 µg/mL (≈ 234 µM)
MIC (Acinetobacter baumannii [4]): 4 µg/mL (≈ 7.32 µM)
MIC (Acinetobacter baumannii [5]): 4 µg/mL (≈ 7.32 µM)
MIC (Acinetobacter baumannii [6]): 8 µg/mL (≈ 14.6 µM)
MIC (Acinetobacter baumannii [7]): 4 µg/mL (≈ 7.32 µM)
MIC (Escherichia coli [8]): < 0.12 µg/mL

CC1(C)S[C@@H]2[C@H](NC(=O)[C@H](N)c3ccc(O)cc3)C(=O)N2[C@H]1C(=O)O [AMOXICILLIN]
MIC (Acinetobacter baumannii [9]): > 256 µg/mL
MIC (Escherichia coli [1]): > 256 µg/mL
MIC (Escherichia coli [10]): > 256 µg/mL
MIC (Acinetobacter baumannii [3]): > 256 µg/mL
MIC (Acinetobacter baumannii [4]): > 256 µg/mL
MIC (Acinetobacter baumannii [5]): 32 µg/mL (≈ 87.6 µM)
MIC (Acinetobacter baumannii [6]): > 256 µg/mL
MIC (Acinetobacter baumannii [7]): > 256 µg/mL
MIC (Escherichia coli [8]): 8 µg/mL (≈ 21.9 µM)

CO/N=C(\C(=O)N[C@@H]1C(=O)N2C(C(=O)O)=C(COC(N)=O)CS[C@H]12)c1ccco1 [CEFUROXIME]
MIC (Escherichia coli [1]): 4 µg/mL (≈ 9.43 µM)
MIC (Acinetobacter baumannii [3]): > 128 µg/mL
MIC (Acinetobacter baumannii [4]): 32 µg/mL (≈ 75.4 µM)
MIC (Acinetobacter baumannii [5]): 32 µg/mL (≈ 75.4 µM)
MIC (Acinetobacter baumannii [6]): > 128 µg/mL
MIC (Acinetobacter baumannii [7]): 32 µg/mL (≈ 75.4 µM)
MIC (Escherichia coli [8]): 4 µg/mL (≈ 9.43 µM)

C[C@H]1[C@H](NC(=O)/C(=N\OC(C)(C)C(=O)O)c2csc(N)n2)C(=O)N1S(=O)(=O)O [AZTREONAM]
MIC (Escherichia coli [1]): < 0.12 µg/mL
MIC (Acinetobacter baumannii [2]): 128 µg/mL (≈ 294 µM)
MIC (Acinetobacter baumannii [3]): 64 µg/mL (≈ 147 µM)
MIC (Acinetobacter baumannii [4]): 16 µg/mL (≈ 36.7 µM)
MIC (Acinetobacter baumannii [6]): 64 µg/mL (≈ 147 µM)
MIC (Acinetobacter baumannii [7]): 16 µg/mL (≈ 36.7 µM)
MIC (Escherichia coli [8]): < 0.12 µg/mL

Cc1nnc(SCC2=C(C(=O)O)N3C(=O)[C@@H](NC(=O)Cn4cnnn4)[C@H]3SC2)s1 [CEFAZOLIN]
MIC (Escherichia coli [1]): 8 µg/mL (≈ 17.6 µM)
MIC (Acinetobacter baumannii [3]): > 128 µg/mL
MIC (Acinetobacter baumannii [5]): > 128 µg/mL
MIC (Acinetobacter baumannii [6]): > 128 µg/mL
MIC (Escherichia coli [8]): 4 µg/mL (≈ 8.8 µM)

C[C@@H](O)[C@H]1C(=O)N2C(C(=O)O)=C(SCCNC=N)C[C@H]12 [IMIPENEM ANHYDROUS]
MIC (Acinetobacter baumannii [9]): 1 µg/mL (≈ 3.34 µM)
MIC (Escherichia coli [1]): 2 µg/mL (≈ 6.68 µM)
MIC (Escherichia coli [10]): 0.25 µg/mL (≈ 0.835 µM)
MIC (Acinetobacter baumannii [2]): 32 µg/mL (≈ 107 µM)
MIC (Acinetobacter baumannii [3]): 64 µg/mL (≈ 214 µM)
MIC (Acinetobacter baumannii [4]): 32 µg/mL (≈ 107 µM)
MIC (Acinetobacter baumannii [5]): 0.25 µg/mL (≈ 0.835 µM)
MIC (Acinetobacter baumannii [6]): 0.5 µg/mL (≈ 1.67 µM)
MIC (Acinetobacter baumannii [7]): 64 µg/mL (≈ 214 µM)
MIC (Escherichia coli [8]): 0.25 µg/mL (≈ 0.835 µM)

CO/N=C(\C(=O)N[C@@H]1C(=O)N2C(C(=O)O)=C(COC(C)=O)CS[C@H]12)c1csc(N)n1 [CEFOTAXIME]
MIC (Acinetobacter baumannii [2]): 16 µg/mL (≈ 35.1 µM)
MIC (Acinetobacter baumannii [3]): 64 µg/mL (≈ 141 µM)
MIC (Acinetobacter baumannii [4]): 8 µg/mL (≈ 17.6 µM)
MIC (Acinetobacter baumannii [5]): 8 µg/mL (≈ 17.6 µM)
MIC (Acinetobacter baumannii [6]): 16 µg/mL (≈ 35.1 µM)
MIC (Acinetobacter baumannii [7]): 8 µg/mL (≈ 17.6 µM)
MIC (Escherichia coli [8]): < 0.12 µg/mL

C[C@@H](O)[C@H]1C(=O)N2C(C(=O)O)=C(S[C@@H]3CN[C@H](C(=O)N(C)C)C3)[C@H](C)[C@H]12 [MEROPENEM]
MIC (Acinetobacter baumannii [9]): 0.5 µg/mL (≈ 1.3 µM)
MIC (Acinetobacter baumannii [2]): 32 µg/mL (≈ 83.4 µM)
MIC (Acinetobacter baumannii [3]): 16 µg/mL (≈ 41.7 µM)
MIC (Acinetobacter baumannii [4]): 16 µg/mL (≈ 41.7 µM)
MIC (Acinetobacter baumannii [5]): 0.25 µg/mL (≈ 0.652 µM)
MIC (Acinetobacter baumannii [6]): 0.5 µg/mL (≈ 1.3 µM)
MIC (Acinetobacter baumannii [7]): 16 µg/mL (≈ 41.7 µM)
MIC (Escherichia coli [8]): < 0.25 µg/mL

CC1(C)S[C@@H]2[C@H](NC(=O)[C@H](C(=O)O)c3ccsc3)C(=O)N2[C@H]1C(=O)O [TICARCILLIN]
MIC (Acinetobacter baumannii [9]): 256 µg/mL (≈ 666 µM)
MIC (Escherichia coli [1]): > 1020 µg/mL
MIC (Escherichia coli [10]): 256 µg/mL (≈ 666 µM)
MIC (Acinetobacter baumannii [2]): > 1020 µg/mL
MIC (Acinetobacter baumannii [3]): > 1020 µg/mL
MIC (Acinetobacter baumannii [4]): > 1020 µg/mL
MIC (Acinetobacter baumannii [5]): 16 µg/mL (≈ 41.6 µM)
MIC (Acinetobacter baumannii [6]): 8 µg/mL (≈ 20.8 µM)
MIC (Acinetobacter baumannii [7]): > 1020 µg/mL
MIC (Escherichia coli [8]): 8 µg/mL (≈ 20.8 µM)

Source: ChEMBL document CHEMBL1275439, “Acquisition of a plasmid-borne blaOXA-58 gene with an upstream IS1008 insertion conferring a high level of carbapenem resistance to Acinetobacter baumannii” (2008)
